≈ marks a conversion by molar mass, not a printed value.
How the values were obtained:
[1] = Cmax in mouse at 30 mg/kg, po; format: ADME, organism-based; set-up: dose 30 mg/kg, route oral; details: in vivo
Mus musculus [2] = experiment: Cmax in mouse assessed as 3-[2-[(5R)-5-(carboxymethyl)-8-(trifluoromethyl)-1,2,3,5-tetrahydropyrido[2,3-e][1,4]diazepin-4-yl]-2-oxoethyl]benzoic acid inactive metabolite at 30 mg/kg, po; format: ADME, organism-based; set-up: dose 30 mg/kg, route oral; details: in vivo
Method in brief: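 Mice acclimated 7–11 days with free access to chow and tap water, then given the ester parent orally at 30 mg/kg as a suspension in 0.5 (w/v)% methyl cellulose 400. Plasma was stored at −20 °C. The carboxylic acid metabolite was quantified in plasma by LC–MS/MS. Cmax is the average of 2 or 3 mice.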

[3] = target: T1, Bombesin receptor subtype-3 (Mus musculus, UniProt O54798); experiment: Agonist activity at mouse BRS3 expressed in CHO-K1 cells by IP-One HTRF assay; format: cell-based
T1 sequence (O54798 whole entry): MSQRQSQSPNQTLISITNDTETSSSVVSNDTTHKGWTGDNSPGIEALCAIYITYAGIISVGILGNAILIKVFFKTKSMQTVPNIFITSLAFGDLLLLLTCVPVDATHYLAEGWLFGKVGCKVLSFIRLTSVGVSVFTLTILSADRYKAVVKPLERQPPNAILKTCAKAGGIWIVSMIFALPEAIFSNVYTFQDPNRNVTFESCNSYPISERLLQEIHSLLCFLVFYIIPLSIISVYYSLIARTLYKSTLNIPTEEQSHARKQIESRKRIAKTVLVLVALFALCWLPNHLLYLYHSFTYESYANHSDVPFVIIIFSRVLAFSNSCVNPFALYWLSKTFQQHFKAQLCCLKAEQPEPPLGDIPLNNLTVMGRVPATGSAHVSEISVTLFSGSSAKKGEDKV

[4] = target: T2, Bombesin receptor subtype-3 (Homo sapiens, UniProt P32247); experiment: Agonist activity at human BRS3 expressed in CHO-K1 cells by IP-One HTRF assay; format: cell-based
T2 sequence (P32247 whole entry): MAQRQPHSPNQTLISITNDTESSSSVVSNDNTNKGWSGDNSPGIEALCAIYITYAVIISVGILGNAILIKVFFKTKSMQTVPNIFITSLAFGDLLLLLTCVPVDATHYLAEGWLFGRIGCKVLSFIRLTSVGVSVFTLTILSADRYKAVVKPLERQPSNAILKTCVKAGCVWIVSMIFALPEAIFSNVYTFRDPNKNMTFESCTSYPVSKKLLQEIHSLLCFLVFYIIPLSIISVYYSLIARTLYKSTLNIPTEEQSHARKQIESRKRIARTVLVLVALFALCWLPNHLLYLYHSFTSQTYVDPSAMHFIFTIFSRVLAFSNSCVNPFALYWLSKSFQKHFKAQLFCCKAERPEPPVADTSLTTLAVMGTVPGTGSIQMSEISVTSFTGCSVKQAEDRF

Mus musculus [5] = experiment: Drug metabolism in mouse assessed as ratio of compound to 3-[2-[(5R)-5-(carboxymethyl)-8-(trifluoromethyl)-1,2,3,5-tetrahydropyrido[2,3-e][1,4]diazepin-4-yl]-2-oxoethyl]benzoic acid inactive metabolites at 30 mg/kg, po; format: ADME, organism-based; set-up: dose 30 mg/kg, route oral; details: in vivo
Mus musculus [6] = experiment: Drug metabolism in mouse assessed as ratio of compound to 2-[(5R)-4-[2-(3-hydroxyphenyl)acetyl]-8-(trifluoromethyl)-1,2,3,5-tetrahydropyrido[2,3-e][1,4]diazepin-5-yl]acetic acid at 30 mg/kg, po; format: ADME, organism-based; set-up: dose 30 mg/kg, route oral; details: in vivo
Mus musculus [7] = experiment: Cmax in mouse assessed as 2-[(5R)-4-[2-(3-hydroxyphenyl)acetyl]-8-(trifluoromethyl)-1,2,3,5-tetrahydropyrido[2,3-e][1,4]diazepin-5-yl]acetic acid inactive metabolite at 30 mg/kg, po; format: ADME, organism-based; set-up: dose 30 mg/kg, route oral; details: in vivo
Canis familiaris [8] = experiment: Cardiotoxicity in beagle dog assessed as heart rate at 3 mg/kg/3 ml, iv for 30 mins; format: toxicity, organism-based, Canis lupus familiaris; set-up: route intravenous; details: in vivo, 0.5 h
Method in brief: (§1)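 Dogs were anaesthetized with halothane (0.5–1.5% end-tidal) after iv thiopental 30 mg/kg. Compound was dispersed at 1 mg/mL in 20% hydroxypropyl-β-cyclodextrin and infused into the femoral vein at 3 mg/kg/3 mL over 30 min. Femoral artery HR and mean BP were recorded for 60 min, normalized to the 0-min value; n = 2.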

Canis familiaris [9] = experiment: Cardiotoxicity in beagle dog assessed as blood pressure at 3 mg/kg/3 ml, iv for 30 mins; format: toxicity, organism-based, Canis lupus familiaris; set-up: route intravenous; details: in vivo, 0.5 h; method in brief: as §1
Mus musculus [10] = experiment: Antiobesity activity in C57BL/6N mouse assessed as reduction in food intake at 30 mg/kg, po single dose; format: functional
Method in brief: (§2)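 Male C57BL/6N mice, 7 weeks old, were fasted 16 h, housed singly and habituated 1 h. They then received a single oral dose (1, 3, 10, 30 mg/kg) or vehicle (0.5% methylcellulose). Chow was given 1 h later and cumulative intake over 6 h was recorded. n = 4–5; Dunnett's test versus vehicle.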

[11] = Solubility of the compound in JP2; format: physicochemical
Mus musculus [12] = experiment: (§3) AUC in mouse at 30 mg/kg, po; format: ADME, organism-based, Plasma; set-up: dose 30 mg/kg, route oral; details: in vivo, BLD = below limit of detection
Mus musculus [13] = experiment: (§4) Half life in mouse at 30 mg/kg, po; format: ADME, organism-based; set-up: dose 30 mg/kg, route oral; details: in vivo, BLD = below limit of detection
Mus musculus [14] = experiment: Antiobesity activity in po dosed C57BL/6N mouse assessed as anorectic effect; format: functional, organism-based; method in brief: as §2
[15] = Fraction unbound in mouse plasma; format: ADME, cell-free
Method in brief: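 Unbound fraction measured in mouse plasma.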

Mus musculus [16] = experiment: Half life in mouse assessed as 2-[(5R)-4-[2-(3-Hydroxyphenyl)acetyl]-8-(trifluoromethyl)-1,2,3,5-tetrahydropyrido[2,3-e][1,4]diazepin-5-yl]acetic acid at 30 mg/kg, po; format: ADME, organism-based; set-up: dose 30 mg/kg, route oral; details: in vivo
Mus musculus [17] = experiment: Tmax in mouse assessed as 2-[(5R)-4-[2-(3-hydroxyphenyl)acetyl]-8-(trifluoromethyl)-1,2,3,5-tetrahydropyrido[2,3-e][1,4]diazepin-5-yl]acetic acid at 30 mg/kg, po; format: ADME, organism-based; set-up: dose 30 mg/kg, route oral; details: in vivo
Mus musculus [18] = experiment: AUC in mouse assessed as 2-[(5R)-4-[2-(3-Hydroxyphenyl)acetyl]-8-(trifluoromethyl)-1,2,3,5-tetrahydropyrido[2,3-e][1,4]diazepin-5-yl]acetic acid at 30 mg/kg, po; format: ADME, organism-based, Plasma; set-up: dose 30 mg/kg, route oral; details: in vivo
[19] = Tmax in mouse at 30 mg/kg, po; format: ADME, organism-based; set-up: dose 30 mg/kg, route oral; details: in vivo
[20] = as §3; format: ADME, organism-based, Plasma; set-up: dose 30 mg/kg, route oral; details: plasma
[21] = as §4; format: ADME, organism-based; set-up: dose 30 mg/kg, route oral; details: in vivo

Row | Structure (SMILES) | Cmax [1] | Cmax (Mus musculus [2]) | EC50 [3] | EC50 [4] | Ratio (Mus musculus [5]) | Ratio (Mus musculus [6]) | Cmax (Mus musculus [7]) | also measured
1 | CC(C)OC(=O)c1cccc(CC(=O)N2CCNc3nc(C(F)(F)F)ccc3[C@H]2CC(=O)O)c1 | 1240 nM | 918 nM | 45 nM | 40 nM | 1.35 | – | – | –
2 | CC(C)(C)CC(=O)Oc1cccc(CC(=O)N2CCNc3nc(C(F)(F)F)ccc3[C@H]2CC(=O)O)c1 | 5.8 nM | – | 20 nM | 8.7 nM | – | 0.179 | 32.5 nM | –
3 | CC(C)COc1cccc(CC(=O)N2CCNc3nc(C(F)(F)F)ccc3[C@H]2CC(=O)O)c1 | – | – | – | – | – | – | – | Activity (Canis familiaris [8]): Toxic; Activity (Canis familiaris [9]): Toxic
4 | O=C(O)C[C@@H]1c2ccc(C(F)(F)F)nc2NCCN1C(=O)Cc1cccc(C(=O)O)c1 | – | – | > 10000 nM | > 10000 nM | – | – | – | –
5 | CCCCOC(=O)c1cccc(CC(=O)N2CCNc3nc(C(F)(F)F)ccc3[C@H]2CC(=O)O)c1 | 28.5 nM | 1630 nM | 5.6 nM | 4 nM | 0.0175 | – | – | –
6 | O=C(O)C[C@@H]1c2ccc(C(F)(F)F)nc2NCCN1C(=O)Cc1cccc(C(=O)OCC2CC2)c1 | 39.3 nM | 300 nM | 3.7 nM | 3.4 nM | 0.131 | – | – | –
7 | CC(C)CC(=O)Oc1cccc(CC(=O)N2CCNc3nc(C(F)(F)F)ccc3[C@H]2CC(=O)O)c1 | – | – | 43 nM | 12 nM | – | 0 | 1260 nM | inhibition in vivo at 30 mg/kg (Mus musculus [10]): 30%; Activity (Canis familiaris [8]): Non-toxic; Activity (Canis familiaris [9]): Non-toxic; solubility [11]: 900 µg/mL (≈ 1820 µM); AUC (Mus musculus [12]): BLD; t1/2 (Mus musculus [13]): BLD; inhibition (Mus musculus [14]): Dose-dependent effect; fraction unbound [15]: 0.108
8 | O=C(O)C[C@@H]1c2ccc(C(F)(F)F)nc2NCCN1C(=O)Cc1cccc(OC(=O)CC2CC2)c1 | – | – | 81 nM | 42 nM | – | 0 | 607 nM | –
9 | CC(C)(C)COC(=O)c1cccc(CC(=O)N2CCNc3nc(C(F)(F)F)ccc3[C@H]2CC(=O)O)c1 | 12.7 nM | 197 nM | 8.1 nM | 5.6 nM | 0.0643 | – | – | –
10 | CCCCC(=O)Oc1cccc(CC(=O)N2CCNc3nc(C(F)(F)F)ccc3[C@H]2CC(=O)O)c1 | 28.5 nM | – | 35 nM | 19 nM | – | 0.0175 | 1630 nM | –
11 | CC(C)COC(=O)c1cccc(CC(=O)N2CCNc3nc(C(F)(F)F)ccc3[C@H]2CC(=O)O)c1 | 30.8 nM | 2120 nM | 5.4 nM | 4.2 nM | 0.0145 | – | – | –
12 | O=C(O)C[C@@H]1c2ccc(C(F)(F)F)nc2NCCN1C(=O)Cc1cccc(O)c1 | 40 nM | – | > 10000 nM | > 10000 nM | – | – | – | t1/2 (Mus musculus [16]): 15 min; Tmax (Mus musculus [17]): 15 min; AUC (Mus musculus [18]): 1230 ng·h/mL; solubility [11]: 780 µg/mL (≈ 1910 µM); Tmax [19]: 15 min; AUC [20]: 1230 ng·h/mL; half-life [21]: 15 min; fraction unbound [15]: > 0.3
13 | CC(C)C(=O)Oc1cccc(CC(=O)N2CCNc3nc(C(F)(F)F)ccc3[C@H]2CC(=O)O)c1 | – | – | 282 nM | 68 nM | – | 0 | 680 nM | –
